# Hits are enriched below; roughly 4.6% of the tested compounds scored in any of these assays.
# OX1R antag-1 – human HCRTR1 antagonism | hit rate 0.43% among 330,000 | inhibition, % at 5 µM | CHO/OX1R cells, Fluo-8 calcium fluorescence, orexin A;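 active means inhibition above its plate's threshold, mean inhibition of all tested compounds on the plate plus 3 SD, cut at about 37% in these data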;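 further: 0% = orexin A challenge wells and 100% = SB-334867-A antagonist wells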
# Target sequence (O43613 whole entry, looked up): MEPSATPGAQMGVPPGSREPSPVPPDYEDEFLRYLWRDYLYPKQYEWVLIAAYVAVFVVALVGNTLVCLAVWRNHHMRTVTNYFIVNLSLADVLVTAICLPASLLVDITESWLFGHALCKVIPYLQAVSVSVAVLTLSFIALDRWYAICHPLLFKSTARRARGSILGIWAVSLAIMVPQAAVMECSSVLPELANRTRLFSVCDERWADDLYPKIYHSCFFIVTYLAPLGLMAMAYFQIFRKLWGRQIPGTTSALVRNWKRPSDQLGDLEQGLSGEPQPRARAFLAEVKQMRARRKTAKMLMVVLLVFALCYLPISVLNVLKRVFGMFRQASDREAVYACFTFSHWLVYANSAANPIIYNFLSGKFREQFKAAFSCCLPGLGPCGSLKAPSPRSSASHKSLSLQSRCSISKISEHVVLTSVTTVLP
# TAAR1 agonist – agonists of human TAAR1 | Q96RJ0 | CHO RD-HGA16 TAAR1, Fluo-8 calcium fluorescence; vehicle wells 0%, saturating PEA agonist 100% | activation, % at 3 µM | hit rate 0.99% among 360,000;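 active means activation above the mean activation of all test compounds in the run plus 3 SD, cut at about 38% in these data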
# Target sequence (Q96RJ0 whole entry, looked up): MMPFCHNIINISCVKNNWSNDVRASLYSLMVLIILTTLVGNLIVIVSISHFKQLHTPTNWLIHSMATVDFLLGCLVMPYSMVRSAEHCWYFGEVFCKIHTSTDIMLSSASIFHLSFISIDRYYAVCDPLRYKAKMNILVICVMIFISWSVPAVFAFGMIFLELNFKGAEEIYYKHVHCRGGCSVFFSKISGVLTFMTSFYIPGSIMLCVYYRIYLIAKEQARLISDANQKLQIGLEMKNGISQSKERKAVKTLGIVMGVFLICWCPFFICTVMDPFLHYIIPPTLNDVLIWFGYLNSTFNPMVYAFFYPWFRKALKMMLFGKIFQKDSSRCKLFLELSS
#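 Test system: RD-HGA16 (CHO) cells co-expressing Gα16 and hTAAR1; dosing: one-point dosing at 3 µM (nominal); timing: 17-24 h seeding, 75 min 37 °C dye, 30 min RT; signal: kinetic Fluo-8 calcium fluorescence; read-out basis: % activation relative to PEA EC100 response; controls: DMSO and PEA EC100; replicates: n 1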
# TAAR1 antagonist – human TAAR1 antagonism | Q96RJ0 | CHO RD-HGA16 TAAR1, Fluo-8 calcium fluorescence, antagonist | inhibition, % at 3 µM | hit rate 1.5% among 360,000;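 active means inhibition above a per-plate cutoff, the mean inhibition of test compounds on that plate plus 3 SD, cut at about 49% in these data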;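 further: 0% = DMSO plus EC80 beta-PEA response and 100% = DMSO alone without agonist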
#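 Test system – hTAAR1-expressing CHO RD-HGA16 cells, Gα16-coupled · Also added – β-PEA at EC80 concentration, post-compound challenge · Compound – 3 µM, single point · Incubation – dye loading 75 min at 37 °C, then 30 min room temperature · Measured by – Fluo-8 intracellular calcium dye fluorescence, real-time kinetic reads · Benchmarks – vehicle and agonist controls · Replicates – singlicate, one well per test compound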
# GPR7 antag – antagonists of human GPR7 (neuropeptides B/W receptor 1) | inhibition, % at 4.4 µM | hit rate 1.1% among 290,000 | AID 1861 | P48145 | GPR7-expressing cells, fluorescence antagonist assay; in the data active means inhibition above about 16%, passing the limit was not always enough;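 further: cells stimulated with the agonist NPW; 0% = agonist with vehicle and 100% = vehicle without agonist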
# CHO parental Ca – counter-screen: ATP calcium response change in parental CHO cells. hit rate 0.63% among 330,000. inhibition, % at 5.6 µM. AID 463079. parental CHO-K1, ATP-induced calcium, Fluo-8 fluorescence;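 active means inhibition above that plate's mean sample inhibition plus 3 SD, cut at about 26% in these data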;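 further: 0% = ATP-challenged DMSO wells and 100% = DMSO wells without ATP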
#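 Assay system: untransfected parental CHO cell line. Also added: ATP agonist challenge. Dosing: one dose, 5.6 µM nominal. Measured by: Fluo-8 fluorescence. Read-out: % inhibition. Benchmarks: ATP wells versus no-ATP DMSO wells. Repeats: no replicates.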
# OX1R antag-2 – OX1R (human) antagonism; OX1R-expressing cells, FRET antagonist read-out; inhibition, % at 6.6 µM; hit rate 1.8% among 330,000; O43613; in the data active means inhibition mostly above about 38%, no sharp cut-off; inactive means mostly below about 40%;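 further: 0% = agonist challenge alone and 100% = reference antagonist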
# OX1R HTRF conf – OX1R (human) antagonism, HTRF confirmed. shares compounds with OX1R antag-2. OX1R-expressing cells, HTRF antagonist assay. inhibition, % at 6.6 µM. hit rate 49% among 1,800; in the data active means inhibition above about 55%;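 further: CHO cells expressing OX1R stimulated with orexin A at about EC80; 0% = agonist challenge alone and 100% = reference antagonist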
# CHO-K1 HTRF cnt – counter-screen for OX1R antagonists: effect in parental CHO-K1 cells; shares compounds with OX1R antag-2; HTRF counterscreen; hit rate 48% among 1,800; inhibition, % at 6.6 µM; AID 493232; in the data active means inhibition above about 17%;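 further: 0% = agonist challenge with vehicle and 100% = vehicle alone without agonist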
# * marks the source's active call; other numbers are inactive results; · = not tested or not shown.
SMILES,OX1R antag-1,TAAR1 agonist,TAAR1 antagonist,GPR7 antag,CHO parental Ca,OX1R antag-2,OX1R HTRF conf,CHO-K1 HTRF cnt
CCN(CC)C(c1ccc(F)cc1)c1nnnn1C1CCCCC1 (stereo not drawn),-20.4,6.9,-2.6,6.3,-23.9,19.2,·,·
CC1=C(C(=O)N(C(C)C)C(C)C)CC(CC(=O)NC(c2ccccc2)c2ccccc2)C(=O)N1CCCN1CCCC1=O (stereo not drawn),·,1.3,-18.3,·,·,·,·,·
COc1ccc(-c2nnnn2C)cc1S(=O)(=O)Nc1ccc(C)cc1C,-20.4,1.2,-26.6,-13.2,-8.5,-7.9,·,·
Cc1ccc([C@H]2C[C@@H](O)[C@H](n3cc(C4CC4)nn3)CN2Cc2cccs2)cc1,·,3.3,-30.4,·,·,·,·,·
COc1cnc(-c2cccc(C(F)(F)F)c2)c(NC(=O)c2cc3ccccc3s2)n1,·,-0.3,26.6,·,·,·,·,·
Cc1cc(C)nc(N2CCCC(C(=O)Nc3cccc(Cl)c3)C2)n1 (stereo not drawn),-15.1,-2.9,-16.1,-4.6,-9.2,39.5,·,·
Cc1cc(C)n(C(=O)c2cc([N+](=O)[O-])cc([N+](=O)[O-])c2)n1,0.6,-2.0,-19.2,-4.7,6.4,103.5*,70.6*,61.9*
COCc1cccc(-c2csc(C(O)c3ccccc3)n2)c1 (stereo not drawn),·,1.3,1.8,·,·,·,·,·
O=C(NC(=S)Nc1cccc2cccnc12)c1cccs1,24.2,5.0,33.2,-7.4,-24.4,94.8*,92.6*,6.9
CCc1ccccc1N(C(=O)c1snc(C(N)=O)c1N)C(C(=O)NCC1CCCO1)c1ccc(N(C)C)cc1 (stereo not drawn),·,-1.1,-7.0,-0.4,·,·,·,·
CC(C)Cn1[nH]c2c3c(ccc2c1=O)C(=O)c1ccccc1C3=O,-22.8,·,·,-0.9,-24.8,135.2*,36.6,33.3*
COc1cccc(CN(C)C(=O)c2ccccc2Sc2ccccc2C#N)c1,-20.7,3.0,20.6,8.2,-18.4,24.1,·,·
NC(=O)c1ccc(Nc2ccc([N+](=O)[O-])cc2[N+](=O)[O-])cc1,-4.1,1.8,-10.5,12.1,-9.4,107.1*,42.2,54.3*
Cc1ccc(Cn2cccc(NC(=O)NC3CCCCC3)c2=O)cc1,-45.4,35.3,-13.9,3.2,-31.6,19.5,·,·
CC(C)c1ccc(NC(=O)C2Cc3c(-c4ccc(Cl)cc4)ccnc3O2)cc1 (stereo not drawn),·,-0.4,-34.5,·,·,·,·,·
COC(=O)[C@]12C[C@H](CC(=O)N3CCSCC3)C(=O)N(Cc3ccccc3)C1=C[C@H](C(C)C)O[C@@H]2C1CC1,·,4.0,-35.6,·,·,·,·,·
COc1ccc(OC)c(CCNC(=O)Cn2nc(C)c3c(C)n(-c4ccc(C)cc4)nc3c2=O)c1,-19.0,4.7,-5.1,-4.1,-22.1,12.5,·,·
CC1(C)OC(=O)C2=C(CC(CCc3ccccc3)OC2c2ccc(Cl)c(Cl)c2)O1 (stereo not drawn),·,-1.0,-6.3,·,·,·,·,·
C/C(=N/NC(=O)CNC(=O)c1cccnc1)c1ccc([N+](=O)[O-])cc1,-10.6,8.7,-3.0,-7.1,6.7,89.7*,52.0,43.5*
COc1cc(/C=C2\OC(=O)c3c(OC)cccc32)ccc1O,-14.3,11.7,9.6,-2.0,0.2,79.5*,57.6*,12.9
CC(=O)c1sc(NC(=O)C2(F)C(F)(F)C(F)(F)C(F)(F)C(F)(F)C2(F)F)nc1C,35.1,8.8,-4.8,11.4,15.9,79.9*,70.8*,26.2*
CCC(C(=O)Nc1ccncc1)c1ccccc1 (stereo not drawn),2.0,6.2,-1.8,-11.3,-1.6,15.7,·,·
C#CCNC(=O)C[C@H]1C[C@@]2(C(=O)OC)C(=C[C@H](C3CCCC3)O[C@@H]2C)N(Cc2ccccc2)C1=O,·,2.4,-0.6,·,·,·,·,·
COc1ccc2nc(/N=C\N(C)C)sc2c1,-10.7,6.1,7.0,-6.8,-5.3,23.9,·,·
CNC(=O)c1c(NC(=O)c2ccco2)sc2c1CCC2,-14.1,0.1,-15.2,-23.9,7.0,78.1*,45.0,1.4
SMILES,OX1R antag-1,TAAR1 agonist,TAAR1 antagonist,GPR7 antag,CHO parental Ca,OX1R antag-2,OX1R HTRF conf,CHO-K1 HTRF cnt
Cc1ccc(NC(=O)CCCCCC2NC(=O)NC2C)cc1 (stereo not drawn),-4.2,·,·,10.3,2.8,8.2,·,·
O=[N+]([O-])c1cccc(-c2nc(-c3ccncc3)no2)c1,5.4,10.8,-8.8,-8.9,-0.2,112.6*,35.9,41.6*
COc1cc2sc3ccc(-c4ccc(N(C)C)nc4)cc3c(=O)c2cc1OC,-5.8,3.6,-14.2,·,-17.8,79.7*,64.6*,16.6
Cc1cc(C(C)(C)C)cc(C)c1CC1=NCCN1,-8.0,31.7,-23.2,0.4,-7.1,6.0,·,·
Cc1cccc(NC(=O)CN2C(=O)S/C(=C\c3ccc(O)c([N+](=O)[O-])c3)C2=O)c1,-9.3,3.0,-26.9,1.8,-10.7,44.5,·,·
O=S(=O)(c1cccc2nsnc12)N1CCOCC1,-9.1,1.1,-5.2,-4.9,-14.7,92.0*,49.9,38.2*
O=[N+]([O-])c1ccc(NCCCN2CCOCC2)c([N+](=O)[O-])c1,-12.7,1.9,-0.5,-11.4,8.8,170.7*,46.0,72.3*
COC(=O)[C@]12C[C@H](CC(=O)N3CCN(C(=O)c4ccco4)CC3)C(=O)N(Cc3ccccc3)C1=C[C@H](C1CCCC1)O[C@@H]2C,·,-1.3,-16.7,·,·,·,·,·
COC(=O)c1cc2c(c3c4cc(OC)ccc4n(S(=O)(=O)c4ccc(F)cc4)c13)C(=O)N(Cc1ccccc1)C2,·,0.2,-39.7,·,·,·,·,·
CCOn1c(=O)c(-c2ccc(OC)cc2)[n+]([O-])c2ccccc21,-15.2,2.1,-1.8,10.7,-19.0,120.6*,35.1,38.1*
COc1ccc(-c2nn3c(-c4ccccc4)nnc3s2)cc1,19.6,1.0,9.4,-8.2,-7.3,87.0*,88.1*,13.2
CN1CCCCC(NC(=O)c2cccs2)C1=O (stereo not drawn),·,0.4,19.7,·,·,·,·,·
CCC(=O)Nc1ccc(C(=O)NNC(=O)c2ccc([N+](=O)[O-])cc2)cc1,-9.4,-0.4,3.3,0.3,0.7,158.3*,39.5,33.8*
COc1cc(/C=N/NC(=O)c2sc3nc(C)cc(C)c3c2N)ccc1O,25.9,8.2,33.6,-2.2,-10.8,99.7*,97.7*,24.6*
CCC(=O)Nc1ccc(C(=O)NNC(=O)c2cc([N+](=O)[O-])cc([N+](=O)[O-])c2)cc1,-5.6,12.9,6.2,1.9,5.4,181.2*,19.4,11.3
Cc1onc(-c2c(Cl)cccc2Cl)c1/C(N)=N/OC(=O)C(C)(C)C,-16.2,11.3,1.4,-26.1,-17.8,3.1,·,·
COc1ccc2nc(NC(=O)C3CCCN3S(=O)(=O)c3ccc(C)cc3)sc2c1 (stereo not drawn),11.3,3.1,-10.8,-21.8,-6.5,79.8*,50.4,7.0
NC(c1csc(Nc2ncccn2)n1)C1CCCCC1 (stereo not drawn),·,3.4,-17.1,·,·,·,·,·

# Screening data (PubChem BioAssay)
